In ChEMBL document CHEMBL1255291, “Potent antimalarial activity of histone deacetylase inhibitor analogues” (Antimicrob Agents Chemother, 2008):
Calls of active or inactive are those of the source. The calls are words filed in the database; no cut-off is given here.

What was measured:
Plasmodium falciparum [1] = test: Antimalarial activity against chloroquine-resistant Plasmodium falciparum Dd2 infected in O+ human erythrocytes by [3H]hypoxanthine incorporation assay; assay type: functional, organism-based
Outline: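 Parasites cultured in O+ human erythrocytes in RPMI 1640 with 10% heat-inactivated human serum. Synchronous ring-stage infected cells were set at 0.25% parasitemia and 2.5% hematocrit, and growth was measured by [3H]hypoxanthine incorporation. IC50 was taken against DMSO controls by linear interpolation of inhibition curves. Chloroquine served as the internal control. Triplicate wells, at least four separate occasions.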

Plasmodium falciparum [2] = test: Antimalarial activity against chloroquine-sensitive Plasmodium falciparum 3D7 infected in O+ human erythrocytes by [3H]hypoxanthine incorporation assay; assay type: functional, organism-based; settings: 3D7, 3 h
[3] = Toxicity in neonatal foreskin fibroblasts; assay type: ADME, cell-based; settings: Fibroblast
[4] = Selectivity index, ratio of IC50 for neonatal foreskin fibroblasts to IC50 for chloroquine-resistant Plasmodium falciparum Dd2
[5] = Selectivity index, ratio of IC50 for neonatal foreskin fibroblasts to IC50 for chloroquine-sensitive Plasmodium falciparum 3D7
Plasmodium falciparum [6] = test: Antimalarial activity against chloroquine-resistant Plasmodium falciparum W2 infected in O+ human erythrocytes by [3H]hypoxanthine incorporation assay; assay type: functional, organism-based
Plasmodium falciparum [7] = test: Antimalarial activity against chloroquine-sensitive Plasmodium falciparum D6 infected in O+ human erythrocytes by [3H]hypoxanthine incorporation assay; assay type: functional, organism-based
[8] = Toxicity in african green monkey Vero cells; assay type: cell-based; settings: African green monkey (Chlorocebus sabaeus)
[9] = Selectivity index, ratio of IC50 for african green monkey (Cercopithecus aethiops) Vero cells to IC50 for chloroquine-resistant Plasmodium falciparum W2; assay type: toxicity, cell-based; settings: read-out: Ratio IC50
[10] = Selectivity index, ratio of IC50 for african green monkey (Cercopithecus aethiops) Vero cells to IC50 for chloroquine-sensitive Plasmodium falciparum D6; assay type: toxicity, cell-based; settings: read-out: Ratio IC50
Plasmodium falciparum [11] = test: Antimalarial activity against Plasmodium falciparum infected in O+ human erythrocytes assessed as reduction in parasites at ring stage at 50 nM after 48 hrs by Giemsa staining based microscopy; assay type: functional, organism-based
Outline: (§1)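 Synchronous Dd2-infected erythrocytes at ring (~18 h postinvasion), trophozoite (~26 h) or schizont (~38 h) stage, starting parasitemia 0.2–1.0%, exposed to 50 or 200 nM; DMSO (<0.05%) vehicle controls. Parasitemia counted on Giemsa-stained thin smears over 2–4 days, at least 1,000 erythrocytes by two counters. 48 h means compared by ANOVA; three independent experiments.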

Plasmodium falciparum [12] = test: Antimalarial activity against Plasmodium falciparum infected in O+ human erythrocytes assessed as reduction in parasites at trophozoites stage at 200 nM after 48 hrs by Giemsa staining based microscopy; assay type: functional, organism-based; outline: as §1
Plasmodium falciparum [13] = test: Antimalarial activity against Plasmodium falciparum infected in O+ human erythrocytes assessed as reduction in parasites at trophozoites stage at 50 nM after 48 hrs by Giemsa staining based microscopy; assay type: functional, organism-based; outline: as §1
Plasmodium falciparum [14] = test: Antimalarial activity against Plasmodium falciparum infected in O+ human erythrocytes assessed as reduction in parasites at schizonts stage at 200 nM after 48 hrs by Giemsa staining based microscopy; assay type: functional, organism-based; outline: as §1
Plasmodium falciparum [15] = test: Antimalarial activity against Plasmodium falciparum infected in O+ human erythrocytes assessed as reduction in parasites at schizonts stage at 50 nM after 48 hrs by Giemsa staining based microscopy; assay type: functional, organism-based; outline: as §1
Plasmodium falciparum [16] = test: Inhibition of HDAC in Plasmodium falciparum Dd2 infected in O+ human erythrocytes assessed as alteration of histone acetylation at 20 to 500 nM after 3.5 hrs by Westen blot; assay type: organism-based
Outline: (§2)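 Late-trophozoite Dd2-infected erythrocytes (3 x 10^9) treated 3.5 h at 37°C at 20, 100 or 500 nM, DMSO vehicle controls. Saponin lysis, histones acid-extracted in 0.5 M HCl, acetone-precipitated, run on 15% SDS-PAGE (silver stain for loading). Western blot with anti-tetra-acetyl histone H4 antiserum (1:2,000), then HRP anti-rabbit (1:5,000).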

Plasmodium falciparum [17] = test: Antimalarial activity against Plasmodium falciparum infected in O+ human erythrocytes assessed as reduction in parasites at ring stage at 200 nM after 48 hrs by Giemsa staining based microscopy; assay type: functional, organism-based; outline: as §1
Plasmodium falciparum [18] = test: Inhibition of HDAC in Plasmodium falciparum Dd2 infected in O+ human erythrocytes assessed as alteration of histone acetylation at 500 nM after 3.5 hrs by Westen blot; assay type: organism-based; outline: as §2
[19] = Toxicity in human WI38 cells; assay type: cell-based, WI-38
[20] = Toxicity in breast fibroblasts; assay type: cell-based; settings: Fibroblast
[21] = Selectivity index, ratio of IC50 for human WI38 cells to IC50 for chloroquine-resistant Plasmodium falciparum Dd2
[22] = Selectivity index, ratio of IC50 for human WI38 cells to IC50 for chloroquine-sensitive Plasmodium falciparum 3D7
Plasmodium falciparum [23] = test: Antimalarial activity against Plasmodium falciparum; assay type: functional, organism-based
Outline: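 Dd2 and 3D7 grown in O-positive human erythrocytes, RPMI 1640 with 10% heat-inactivated human serum. Synchronous ring-stage infected cells, 0.25% parasitemia, 2.5% hematocrit; growth read as [3H]hypoxanthine incorporation versus DMSO controls. IC50 taken by linear interpolation of inhibition curves. Chloroquine as internal control; triplicate wells, at least four separate occasions.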

Compound	IC50 (Plasmodium falciparum [1]) [nM]	IC50 (Plasmodium falciparum [2]) [nM]	IC50 [3] [nM]	Ratio IC50 [4]	Ratio IC50 [5]	other results
O=C(CCCCC[C@H](NC(=O)OCc1ccccc1)C(=O)Nc1ccc(-c2ccccc2)cc1)NO	105	29	2200	21	76	–
O=C(CCCCCCC(=O)NO)NO [SUBEROHYDROXAMIC ACID]	–	–	–	–	–	IC50 (Plasmodium falciparum [6]): 1780 nM; IC50 (Plasmodium falciparum [7]): 940 nM; IC50 [8]: > 20000 nM; selectivity ratio [9]: > 21; selectivity ratio [10]: > 21
O=C(CCCCC[C@H](NC(=O)c1cc2ccccc2[nH]1)C(=O)Nc1cccc2cccnc12)NO	33	13	337	10	26	inhibition (Plasmodium falciparum [11]): Active; inhibition (Plasmodium falciparum [12]): Active; inhibition (Plasmodium falciparum [13]): Active; inhibition (Plasmodium falciparum [14]): Active; inhibition (Plasmodium falciparum [15]): Active; inhibition (Plasmodium falciparum [16]): Active; inhibition (Plasmodium falciparum [17]): Active
O=C(CCCSC[C@H](NC(=O)c1ccc(Br)cc1)C(=O)NCc1ccccc1)NO	125	–	830	13	–	–
CN(C)c1ccc(C(=O)N[C@@H](CCCCCC(=O)NO)C(=O)Nc2cccc3cccnc23)cc1	71	19	570	8	30	–
O=C(/C=C\c1ccccc1)N[C@@H](CSCCCC(=O)NO)C(=O)NCc1ccccc1	339	–	800	2	–	–
O=C(CCCCC[C@H](NC(=O)c1cc2ccccc2[nH]1)C(=O)NCc1ccccc1)NO	63	34	1260	20	37	–
CN(C)c1ccc(C(=O)N[C@@H](CSCCCC(=O)NO)C(=O)NC2CCCc3ccccc32)cc1 (stereo not given in full)	305	–	2200	7	–	–
CC(NC(=O)c1ccccc1/N=C/c1c(O)ccc2ccccc12)c1ccccc1 (stereo not given) [SIRTINOL]	9100	12900	> 25000	2.7	1.9	–
CN(C)c1ccc(NC(=O)[C@H](CSCCCC(=O)NO)NC(=O)c2ccc(N(C)C)cc2)cc1	48	–	600	12	–	–
CC(/C=C/C(=O)NO)=C\[C@@H](C)C(=O)c1ccc(N(C)C)cc1 [TRICHOSTATIN]	8	11	200	25	18	inhibition (Plasmodium falciparum [12]): Active; inhibition (Plasmodium falciparum [14]): Active; inhibition (Plasmodium falciparum [18]): Active; inhibition (Plasmodium falciparum [17]): Active
CN(C)c1ccc(C(=O)N[C@@H](CSCCCC(=O)NO)C(=O)NCc2ccccc2)cc1	169	–	350	2	–	–
O=C(/C=C/c1ccccc1)N[C@@H](CCCCCC(=O)NO)C(=O)NCc1ccccc1	102	34	4010	39	118	–
CC(C)(C)OC(=O)N[C@@H](CCCCCS)C(=O)NC1CCCC1	19900	15200	–	–	–	–
O=C(/C=C/c1ccccc1)N[C@@H](CCCCCC(=O)NO)C(=O)Nc1cccc2cccnc12	39	15	1240	32	83	inhibition (Plasmodium falciparum [11]): Active; inhibition (Plasmodium falciparum [12]): Active; inhibition (Plasmodium falciparum [13]): Active; inhibition (Plasmodium falciparum [14]): Active; inhibition (Plasmodium falciparum [15]): Active; inhibition (Plasmodium falciparum [16]): Active; inhibition (Plasmodium falciparum [17]): Active
CN(C)c1ccc(C(=O)N[C@@H](CSCCCC(=O)NO)C(=O)Nc2ccc(-c3ccccc3)cc2)cc1	128	–	320	3	–	–
Nc1ccccc1NC(=O)c1ccc(CNC(=O)OCc2cccnc2)cc1 [ENTINOSTAT]	7800	8300	–	–	–	IC50 [19]: > 20000 nM; IC50 [20]: 20000 nM; selectivity ratio [21]: > 2.6; selectivity ratio [22]: > 2.4
O=C(CCCCC[C@H](NC(=O)c1ccc(Br)cc1)C(=O)NCc1ccccc1)NO	334	91	5860	17	64	–
O=C(CCCCC[C@H](NC(=O)c1ccc(Br)cc1)C(=O)Nc1ccc(-c2ccccc2)cc1)NO	41	22	190	5	9	–
O=C(CCCCCCCC(=O)NO)NO [AZELAIC BIS HYDROXAMIC ACID]	–	–	–	–	–	IC50 (Plasmodium falciparum [23]): 3200 nM
